# Source: ChEMBL document CHEMBL1949585, “Design, synthesis and evaluation of telomerase inhibitory, hTERT repressing, and anti-proliferation activities of symmetrical 1,8-disubstituted amidoanthraquinones” (Eur J Med Chem, 2012)
# pIC50: −log10 of the molar value. The source made the active and inactive calls. The calls are words filed in the database; no cut-off is given here.
# How the values were obtained:
# [1] = Cytotoxicity against human H1299 cells assessed as cell growth at 10 uM after 48 hrs by MTT assay; type: functional; conditions: NCI-H1299, 48 h, read-out: Activity
# Summary of the method: (§1)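 H1299 non-small lung cancer cells were grown in RPMI 1640 with 10% FBS and penicillin/streptomycin at 37 °C in 5% CO2. About 2×10³ cells were seeded per well and held 24 h, then washed with PBS and given fresh medium. Compound, freshly dissolved in DMSO and diluted in complete medium, was added for 48 h. MTT was read at 550 nm after SDS/DMF lysis at 37 °C for 16 h. Values are from three experiments, untreated = 100%, ±SD.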
# [2] = Inhibition of human TERT expression in H1299 cells at 100 uM after 24 hrs by secreted alkaline phosphatase reporter gene assay relative to control; values are per cent of control; conditions: NCI-H1299
# [3] = Cytotoxicity against human H1299 cells assessed as cell growth at 100 uM after 48 hrs by MTT assay; type: functional; conditions: NCI-H1299, 48 h, read-out: Activity; summary of the method: as §1
# [4] = Inhibition of human TERT expression in H1299 cells at 10 uM after 24 hrs by secreted alkaline phosphatase reporter gene assay relative to control; values are per cent of control; conditions: NCI-H1299
# [5] = Cytotoxicity against human H1299 cells assessed as cell growth at 1 uM after 48 hrs by MTT assay; type: functional; conditions: NCI-H1299, 48 h, read-out: Activity; summary of the method: as §1
# [6] = Inhibition of human TERT expression in H1299 cells at 1 uM after 24 hrs by secreted alkaline phosphatase reporter gene assay relative to control; values are per cent of control; conditions: NCI-H1299
# H1299 [7] = assay: Inhibition of human telomerase in H1299 cell lysate at 10 uM by PCR-based telomeric repeat amplification protocol assay; type: cell-free
# Summary of the method: (§2)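 TRAP assay on telomerase-active H1299 cell extracts, with RNase A-treated extract as the negative control. Compound was preincubated with extract for 5 min at room temperature before the telomerase extension and PCR amplification. The initial screen used 10 µM, and IC50 came from a dose series.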
# H1299 [8] = assay: Inhibition of human telomerase in H1299 cell lysate compound incubated post-telomerase extension by PCR-based telomeric repeat amplification protocol assay; type: cell-free
# Summary of the method: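 Modified TRAP assay (TRAP-M) to test for interference with Taq polymerase. Compound was added to H1299 extract reactions right after the telomerase extension step and before PCR amplification.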
# H1299 [9] = assay: (§3) Inhibition of human telomerase in H1299 cell lysate compound incubated for 5 mins prior to telomerase extension by PCR-based telomeric repeat amplification protocol assay; type: cell-free; summary of the method: as §2
# [10] = as §3; type: cell-free; summary of the method: as §2
compound,measurement,setting,value
CN(C)CCCCNCCC(=O)Nc1cccc2c1C(=O)c1c(NC(=O)CCNCCCCN(C)C)cccc1C2=O,growth at 10 µM,[1],74%
same,"level, % of control",[2],4%
same,growth at 100 µM,[3],7%
same,"level, % of control",[4],97%
same,growth at 1 µM,[5],98%
same,"level, % of control",[6],121%
same,inhibition,H1299 [7],Active
same,inhibition,H1299 [8],Dose-dependent effect
same,inhibition,H1299 [9],Dose-dependent effect
same,pIC50,[10],5.22
CC(C)NCC(=O)Nc1cccc2c1C(=O)c1c(NC(=O)CNC(C)C)cccc1C2=O,growth at 10 µM,[1],86%
same,"level, % of control",[2],35%
same,growth at 100 µM,[3],14%
same,"level, % of control",[4],101%
same,growth at 1 µM,[5],89%
same,"level, % of control",[6],103%
O=C(CNCc1cccc(C(F)(F)F)c1)Nc1cccc2c1C(=O)c1c(NC(=O)CNCc3cccc(C(F)(F)F)c3)cccc1C2=O,growth at 10 µM,[1],93%
same,"level, % of control",[2],33%
same,growth at 100 µM,[3],93%
same,"level, % of control",[4],84%
same,growth at 1 µM,[5],97%
same,"level, % of control",[6],75%
CC(C)NCCC(=O)Nc1cccc2c1C(=O)c1c(NC(=O)CCNC(C)C)cccc1C2=O,growth at 10 µM,[1],29%
same,"level, % of control",[2],0%
same,growth at 100 µM,[3],14%
same,"level, % of control",[4],16%
same,growth at 1 µM,[5],101%
same,"level, % of control",[6],106%
same,inhibition,H1299 [7],Active
same,inhibition,H1299 [8],Dose-dependent effect
same,inhibition,H1299 [9],Dose-dependent effect
same,pIC50,[10],5.52
COC(=O)[C@@H](NCC(=O)Nc1cccc2c1C(=O)c1c(NC(=O)CN[C@H](C(=O)OC)c3ccccc3)cccc1C2=O)c1ccccc1,growth at 10 µM,[1],59%
same,"level, % of control",[2],42%
same,growth at 100 µM,[3],18%
same,"level, % of control",[4],74%
same,growth at 1 µM,[5],77%
same,"level, % of control",[6],97%
COC(=O)[C@H](NCC(=O)Nc1cccc2c1C(=O)c1c(NC(=O)CN[C@@H](C(=O)OC)C(C)C)cccc1C2=O)C(C)C,growth at 10 µM,[1],80%
same,"level, % of control",[2],45%
same,growth at 100 µM,[3],58%
same,"level, % of control",[4],95%
same,growth at 1 µM,[5],88%
same,"level, % of control",[6],91%
CC(C)CNCC(=O)Nc1cccc2c1C(=O)c1c(NC(=O)CNCC(C)C)cccc1C2=O,growth at 10 µM,[1],44%
same,"level, % of control",[2],77%
same,growth at 100 µM,[3],28%
same,"level, % of control",[4],86%
same,growth at 1 µM,[5],53%
same,"level, % of control",[6],110%
CC(C)(C)OC(=O)NCCNCCC(=O)Nc1cccc2c1C(=O)c1c(NC(=O)CCNCCNC(=O)OC(C)(C)C)cccc1C2=O,growth at 10 µM,[1],78%
same,"level, % of control",[2],33%
same,growth at 100 µM,[3],11%
same,"level, % of control",[4],84%
same,growth at 1 µM,[5],82%
same,"level, % of control",[6],100%
COC(=O)[C@H](CCSC)NCC(=O)Nc1cccc2c1C(=O)c1c(NC(=O)CN[C@@H](CCSC)C(=O)OC)cccc1C2=O,growth at 10 µM,[1],78%
same,"level, % of control",[2],24%
same,growth at 100 µM,[3],60%
same,"level, % of control",[4],94%
same,growth at 1 µM,[5],99%
same,"level, % of control",[6],105%
COC(=O)[C@H](CC(C)C)NCC(=O)Nc1cccc2c1C(=O)c1c(NC(=O)CN[C@@H](CC(C)C)C(=O)OC)cccc1C2=O,growth at 10 µM,[1],102%
same,"level, % of control",[2],88%
same,growth at 100 µM,[3],96%
same,"level, % of control",[4],101%
same,growth at 1 µM,[5],112%
same,"level, % of control",[6],101%
CCN(CC)CCC(=O)Nc1cccc2c1C(=O)c1c(NC(=O)CCN(CC)CC)cccc1C2=O,growth at 10 µM,[1],30%
same,"level, % of control",[2],0%
same,growth at 100 µM,[3],4%
same,"level, % of control",[4],35%
same,growth at 1 µM,[5],97%
same,"level, % of control",[6],99%
O=C1c2c(O)ccc(O)c2C(=O)c2c(NCCNCCO)ccc(NCCNCCO)c21 [MITOXANTRONE],growth at 10 µM,[1],0%
same,"level, % of control",[2],7%
same,growth at 100 µM,[3],0%
same,"level, % of control",[4],9%
same,growth at 1 µM,[5],23%
same,"level, % of control",[6],20%
COC(=O)[C@@H](NCC(=O)Nc1cccc2c1C(=O)c1c(NC(=O)CN[C@H](C(=O)OC)C(C)C)cccc1C2=O)C(C)C,growth at 10 µM,[1],90%
same,"level, % of control",[2],0%
same,growth at 100 µM,[3],86%
same,"level, % of control",[4],49%
same,growth at 1 µM,[5],99%
same,"level, % of control",[6],100%
COC(=O)CN(C)CC(=O)Nc1cccc2c1C(=O)c1c(NC(=O)CN(C)CC(=O)OC)cccc1C2=O,growth at 10 µM,[1],88%
same,"level, % of control",[2],73%
same,growth at 100 µM,[3],46%
same,"level, % of control",[4],95%
same,growth at 1 µM,[5],71%
same,"level, % of control",[6],106%
COC(=O)[C@@H]1CCCN1CC(=O)Nc1cccc2c1C(=O)c1c(NC(=O)CN3CCC[C@H]3C(=O)OC)cccc1C2=O,growth at 10 µM,[1],104%
same,"level, % of control",[2],8%
same,growth at 100 µM,[3],93%
same,"level, % of control",[4],59%
same,growth at 1 µM,[5],88%
same,"level, % of control",[6],87%
CN(C)CC(=O)Nc1cccc2c1C(=O)c1c(NC(=O)CN(C)C)cccc1C2=O,growth at 10 µM,[1],61%
same,"level, % of control",[2],84%
same,growth at 100 µM,[3],57%
same,"level, % of control",[4],96%
same,growth at 1 µM,[5],72%
same,"level, % of control",[6],93%
CN(C)CCCNCCC(=O)Nc1cccc2c1C(=O)c1c(NC(=O)CCNCCCN(C)C)cccc1C2=O,growth at 10 µM,[1],105%
same,"level, % of control",[2],20%
same,growth at 100 µM,[3],21%
same,"level, % of control",[4],95%
same,growth at 1 µM,[5],122%
same,"level, % of control",[6],95%
